A selection: hits, their analogues and other compounds. The true share with any hit is near 1.8%.
FLuc act counter: affects firefly luciferase, flagging false hits in luciferase stimulation screens. P08659. ATPlite luciferase biochemical, luminescence, 10 min; 0 = ATP-free wells, 1 = DMSO control. activation factor at 10 µM. 200,000 tested, under 10 active. AID 1027;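 active = luciferase activation factor, scaled between plate controls, of at least 2 with compound at 10 µM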
Target sequence (P08659 whole entry, looked up): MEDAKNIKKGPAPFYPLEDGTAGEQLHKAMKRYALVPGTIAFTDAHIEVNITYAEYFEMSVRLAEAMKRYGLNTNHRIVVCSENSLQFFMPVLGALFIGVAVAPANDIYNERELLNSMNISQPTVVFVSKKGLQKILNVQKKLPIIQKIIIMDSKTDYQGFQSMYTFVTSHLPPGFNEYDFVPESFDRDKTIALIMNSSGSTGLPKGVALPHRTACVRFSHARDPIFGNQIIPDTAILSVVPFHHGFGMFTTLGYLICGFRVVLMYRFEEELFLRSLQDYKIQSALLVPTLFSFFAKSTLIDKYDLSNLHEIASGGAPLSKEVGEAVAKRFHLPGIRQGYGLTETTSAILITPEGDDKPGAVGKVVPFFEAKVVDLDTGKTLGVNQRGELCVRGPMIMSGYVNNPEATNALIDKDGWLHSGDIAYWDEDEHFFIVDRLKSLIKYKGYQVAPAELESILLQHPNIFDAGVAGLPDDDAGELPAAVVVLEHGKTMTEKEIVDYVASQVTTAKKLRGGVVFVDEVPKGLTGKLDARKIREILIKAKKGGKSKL
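Assay system: Luciferase/luciferin reagent mix; Medium: PBS as buffer for the ATP substrate; Dosing: test compounds dosed from 2 mM stocks in 100% DMSO; Times: 10 min, room temperature; Signal: luminescence from luciferase reaction; Read-out: luciferase activation; Controls: No-ATP low control, compound-free enzyme-plus-ATP high control.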
PPC-1+TRAIL kill: PPC-1 cancer cell killing with TRAIL present; cell killing (% activity), % at 4 µM or 5 µM; AID 1443; 0.41% of 220,000 active; PPC-1 cells + TRAIL, ATPLite viability luminescence;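 active = cell killing above 50% in the first pass at 4 µM, then a duplicate retest at 5 µM averaging 50% or more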
hiPSC survival: increases survival of single human iPS cells. hiPSC single-cell survival, ATPlite luminescence; 100% = ROCK inhibitor wells, 0% = DMSO. 0.044% of 360,000 active. survival enhancement, % at 20 µM; in the data active = survival enhancement above about 18%;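 note: cells exposed to compounds for 16 hours before the ATP read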
TRAIL sens C8: caspase-8 TRAIL sensitization. AID 624354. NB7+C8 cells + TRAIL, ATPlite viability luminescence. 1% of 360,000 active. inhibition (viability loss, TRAIL sensitization), % at 10 µM;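 active = compounds causing at least 50% loss of cell viability in the single-dose screen, relative to plate controls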
MIN6 prolif: induces beta-cell replication in MIN6 cells. 0.29% of 330,000 active. proliferation, % at 10 µM. MIN6 cells proliferation, ATPlite luminescence, 48 h; cells starved in 0.2% serum; 100% = growth in 10% serum;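 active = compounds whose signal lies at least 3.5 SD above the mean of all wells on their plate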
FLuc inhib CS: counter-screen for luciferase assay inhibitors: firefly luciferase inhibition. ATPLite firefly luciferase biochemical luminescence, 10 min. inhibition, % at 10 µM. 1.5% of 200,000 active. AID 1006. P08659;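 active = inhibition above about 50% when tested at 10 µM, limit read from the data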
A number is an active result; n = inactive; x = no result given.

SMILES | FLuc act counter | PPC-1+TRAIL kill | hiPSC survival | TRAIL sens C8 | MIN6 prolif | FLuc inhib CS
O=C1C=C(N2CCOCC2)c2ccccc2C1=O | x | x | n | 93 | n | x
COc1ccccc1C(CNc1ccc(S(=O)(=O)N2CCCC2)cc1[N+](=O)[O-])N(C)C (centres undefined) | x | x | n | 65.3 | n | x
Cc1[nH]cnc1C(=O)N/N=C/c1c(Cl)cccc1Cl | x | x | n | 59 | n | x
CCOc1ccc(/C=C/C(=O)c2c(O)cc(C)oc2=O)cc1 | x | x | n | 66 | n | x
CC(C)n1cnc2c(NCc3ccccc3)cc(N[C@H](C)CO)cc21 | x | x | n | 60 | n | x
O=C(N/N=C/c1ccc(OCC(=O)N2CCOCC2)cc1)c1ccccc1Cl | n | n | n | n | n | n
CCc1ccccc1N/C(=N\S(=O)(=O)c1ccccc1)C(F)(F)F | n | n | n | n | n | n
COc1cc(NC(=O)Nc2nc(C(N)Cc3ccc(C(F)(F)F)cc3)cs2)cc(OC)c1OC (centres undefined) | x | x | n | 53 | x | x
CC(C)c1ccc(-c2cc(C(=O)NN3CCN(C)CC3)c3ccccc3n2)cc1 | n | 66 | n | 77 | n | 88
Cc1ccc(C(=O)O/N=C(\N)c2ccc(Br)cc2)cc1 | n | n | n | 81 | n | n
Cc1cccc(C(=O)Nc2ccc(C(=O)Nc3ccc(O)cc3)cc2)c1 | x | x | n | 68 | n | x
COC(=O)N[C@H](CC(C)=O)c1cccc(C(F)(F)F)c1 | n | n | n | n | n | n
CC(C)(C)OC(=O)NCCCCCc1cn([C@@H](CO)C(=O)NCCCCCCCCCCC(=O)N2CCN(C(=O)OC(C)(C)C)CC2)nn1 | x | x | n | 60 | n | x
O=C(Nc1ccc(NC(=O)c2cccs2)cc1)c1ccccc1 | x | x | n | n | n | x
Cc1ccc(-c2nc3ccccc3nc2-c2ccccc2)cc1 | x | x | n | n | n | x
CC1=C(SCc2ccccc2)C(=O)c2ccccc2C1=O | x | x | n | 51 | x | x
O=C(N/N=C/c1cccc(OC(=O)c2ccco2)c1)c1ccc(F)cc1 | n | n | n | 71 | n | 63
CC1=C/C(=C\c2ccc3c(c2)OCO3)C(=O)S1 | n | n | n | n | n | 51
Cc1ccc[n+](CC(=O)Nc2cc(C(F)(F)F)ccc2Cl)c1 | n | n | n | n | n | n
Cc1ccc(C(=O)CSc2nnnn2C(C)C)c(C)c1 | n | n | n | n | n | 54
CC(=O)Nc1cc(C(=O)OCC(=O)c2ccc(Cl)cc2Cl)ccc1C | n | n | n | n | n | n
COC(=O)c1ccc(C(=O)OC)c(NC(=O)CSc2cccc[n+]2[O-])c1 | n | n | 22.0 | n | n | n
COc1ccc(C(=O)COC(=O)c2cccnc2Cl)c(OC)c1 | n | n | n | n | n | n
CCOc1ncccc1C(=O)OCC(=O)Nc1c(C)cc(C)cc1C | n | n | n | n | n | n
CSc1ccccc1NC(=O)CSc1nnc(COc2ccccc2)o1 | x | x | n | n | n | x
SMILES | FLuc act counter | PPC-1+TRAIL kill | hiPSC survival | TRAIL sens C8 | MIN6 prolif | FLuc inhib CS
Cc1c(C(=O)Nc2cccc([N+](=O)[O-])c2)sc2ncn(CC(=O)N3CCOCC3)c(=O)c12 | x | x | n | n | n | x
CC(=O)Nc1cccc(NC(=O)c2cc3ccccc3o2)c1 | n | n | n | n | n | 64
COC(=O)c1ccc(CNC(=O)C(Cc2ccccc2)NC(=O)c2ccccc2)cc1 (centres undefined) | x | x | n | n | x | x
CCOC(=O)C1=CNS(=O)(=O)NC1c1ccc(Br)cc1F (centres undefined) | x | x | n | n | x | x
COc1ccc(N2CCN(C3CC(=O)N(Cc4ccc(N5CCCC5=O)cc4)C3=O)CC2)cc1 (centres undefined) | n | n | n | n | n | n
O=C(NCc1cccnc1)c1cc(C2CCCCN2S(=O)(=O)c2cccs2)on1 (centres undefined) | x | x | n | n | x | x
Cc1ccc(NC(=O)c2ccc3ccccc3n2)nc1 | n | n | n | n | n | 73
Fc1ccc(-c2nnc(-c3ccc(Cl)cc3Cl)o2)cc1 | n | x | n | 85.9 | n | 89.4
Brc1ccc(OCc2nc3ccccc3[nH]2)cc1 | x | x | n | n | n | x
Cn1c(=O)[nH]c(=O)c2c1nc([N+](=O)[O-])n2Cc1ccccc1 | x | n | n | 85.2 | n | x

Source: PubChem
